Results taken from article PMC4545405 (ACS chemical biology, 2013).
Where two headings read alike, the source gives them in different places.

Assays:
PelD = PelD (Pseudomonas aeruginosa, UniProt A0A0H2ZD98); assay: DRaCALA / DRaCALA-HTS inhibition of 32P-cdiGMP binding to PelD; details: for fraction bound of 32P-cdiGMP to PelD in DRaCALA-HTS: NCC1 library screen, cutoff 3 standard deviations below the average
WspR [1] = biological target: T1, WspR (Pseudomonas aeruginosa, UniProt Q9HXT9); assay: DRaCALA inhibition of 32P-cdiGMP binding to WspR
[2] = system: PDE (RocR, PvrR, FimX) or PilZ (Alg44, PA3353) proteins; assay: DRaCALA inhibition of 32P-cdiGMP binding to PDE and PilZ proteins; design: species or system P. aeruginosa; details: Eb 50 μM
Method in brief: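 Purified protein was mixed with ³²P-cdiGMP in the presence of 50 μM test compound or DMSO, then spotted on nitrocellulose. Spots were imaged by phosphorimager. Fraction bound = corrected bound-ligand intensity ÷ total spot intensity.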

WspR [3] = biological target: T1, WspR; assay: WspR DGC activity assay by TLC; format: biochemical; details: for DGC activity of wild-type WspR (inhibition): 50 μM; for WspR activity after DTT treatment of preincubated WspR: with DTT
[4] = system: WspR with C49A substitution; assay: DGC activity assay of C49A WspR; format: biochemical, Pseudomonas aeruginosa; details: 50 μM
Method in brief: (§1)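 Purified WspR point mutants (C49A, C240A, or AxxA at the RxxD I-site), expressed from cloned alleles. Diguanylate cyclase activity measured by thin-layer chromatography (TLC) with test compound or cdiGMP at 50 μM, against a DMSO control. Compounds were dissolved in DMSO.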

[5] = system: WspR with C240A substitution; assay: DGC activity assay of C240A WspR; format: biochemical, Pseudomonas aeruginosa; details: 50 μM
Method in brief: as §1

[6] = system: AxxA WspR (RxxD I-site abolished); assay: DGC activity assay of AxxA WspR; format: biochemical, Pseudomonas aeruginosa; details: 50 μM
Method in brief: as §1

P. aeruginosa PA14 = assay: Growth curves; format: cell-based, Pseudomonas aeruginosa; details: 50 μM, LB, 37 °C, 16 hours, vs DMSO
Method in brief: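 P. aeruginosa PA14 grown overnight in LB at 37 °C with shaking, then subcultured in LB with 50 μM test compound or 2% DMSO alone. Grown with shaking at 37 °C for 16 h. A600 read every 5 minutes.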

[7] = system: P. aeruginosa PA14 overexpressing DGCs; assay: Swim motility assay of PA14 overexpressing DGCs; format: cell-based, Pseudomonas aeruginosa; details: for change in swimming motility compared to the DMSO control: PA14 overexpressing PA0847, IPTG; for change in swimming motility compared to the DMSO control / increase in swimming diameter compared to the DMSO control: 50 μM
PA14 pMMB-WspR = assay: Crystal violet pellicle assay, DGC-dependent biofilm formation; format: cell-based, Pseudomonas aeruginosa; details: IPTG-induced WspR, static incubation 30 °C, 16 hours
PA14 ΔretS = assay: Crystal violet pellicle assay, DGC-independent biofilm formation; format: cell-based, Pseudomonas aeruginosa
Alg44 = Alg44 (Pseudomonas aeruginosa, UniProt Q9HY69); assay: DRaCALA / DRaCALA-HTS binding of 32P-cdiGMP to Alg44; details: for Kd: Kd of Alg44 binding to 32P-cdiGMP
Sequence of Alg44 (Q9HY69 whole entry): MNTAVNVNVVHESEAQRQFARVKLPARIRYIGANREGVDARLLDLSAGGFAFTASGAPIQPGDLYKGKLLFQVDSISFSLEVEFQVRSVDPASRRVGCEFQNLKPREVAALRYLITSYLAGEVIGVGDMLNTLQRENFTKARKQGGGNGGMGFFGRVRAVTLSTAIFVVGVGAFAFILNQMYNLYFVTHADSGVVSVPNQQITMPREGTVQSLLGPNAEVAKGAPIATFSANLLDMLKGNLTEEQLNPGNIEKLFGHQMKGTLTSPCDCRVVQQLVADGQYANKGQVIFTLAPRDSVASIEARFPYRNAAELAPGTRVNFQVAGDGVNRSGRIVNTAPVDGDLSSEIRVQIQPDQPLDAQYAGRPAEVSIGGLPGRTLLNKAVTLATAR

[8] = PA14 overexpressing PA1107, IPTG
[9] = PA14 overexpressing PA1120, IPTG
[10] = PA14 overexpressing PA1727, IPTG

SMILES | fraction bound of 32P-cdiGMP to PelD in DRaCALA-HTS (PelD) | reduction of 32P-cdiGMP binding to PDE or PilZ proteins [2] | DGC activity of wild-type WspR (inhibition) (WspR [3]) | WspR activity after DTT treatment of preincubated WspR (WspR [3]) | DGC activity of C49A WspR (inhibition) [4] | DGC activity of C240A WspR (inhibition) [5] | DGC activity of AxxA WspR (inhibition) [6] | growth of P. aeruginosa PA14 (P. aeruginosa PA14) | change in swimming motility compared to the DMSO control [7] | increase in swimming diameter compared to the DMSO control [7, 8] | increase in swimming diameter compared to the DMSO control [7, 9] | increase in swimming diameter compared to the DMSO control [7, 10] | increase in swimming diameter compared to the DMSO control ([7]; PA14 overexpressing WspR, IPTG) | reduction of biofilm formation compared to the DMSO control (PA14 pMMB-WspR) | DGC-independent biofilm formation (PA14 ΔretS) | further results
O=c1c2ccccc2[se]n1-c1ccccc1 [Eb, ebselen] | below the positive cutoff of 3 standard deviations below the average | ≤ 25% | inhibited | returned WspR activity to the level of the DMSO control | still susceptible to inhibition | completely refractory | no longer inhibited | No difference in growth | no change in swimming motility | 3.4 fold | 2.5 fold | 1.1 fold | 2 fold | ~ 40% | Neither Eb nor EbO reduced biofilm formation | IC50 (PelD): 5 ± 2 µM; inhibition at 50 µM (PelD; read-out: reduction of cdiGMP binding to PelD): 80%; IC50 (WspR [1]): 13.6 ± 0.5 µM; inhibition at 50 µM (WspR [1]; read-out: reduction of cdiGMP binding to WspR): 90%; inhibition at 50 µM (WspR [3]; read-out: reduction of WspR activity (velocity)): 87%; WspR velocity at varying substrate and Eb concentrations (WspR [3]; varying substrate concentrations): reduced WspR velocity in a concentration dependent manner
O=C1c2ccccc2[Se](=O)N1c1ccccc1 (centres unmarked) [EbO, ebselen oxide] |  | did not reduce | inhibited | returned WspR activity to the level of the DMSO control | still susceptible to inhibition | completely refractory | no longer inhibited | No difference in growth | no change in swimming motility | 4 fold | 3.4 fold | 1.3 fold | 2.5 fold | ~ 40% | Neither Eb nor EbO reduced biofilm formation | reduction of cdiGMP binding to PelD (PelD; compared to the DMSO control, Eb 50 μM): ~ 60%; IC50 (PelD; read-out: IC50 for PelD (inhibition of cdiGMP binding), DRaCALA): 5 ± 2 µM; IC50 for WspR (inhibition of cdiGMP binding) (WspR [1]; DRaCALA): did not show inhibition; reduction of cdiGMP binding to WspR (WspR [1]; compared to the DMSO control, Eb 50 μM, no preincubation): ~ 30%; reduction of 32P-cdiGMP binding to WspR after preincubation (WspR [1]; preincubation of WspR for 30 minutes before addition of 32P-cdiGMP): 86%; reduction of WspR activity (velocity) (WspR [3]; 10 μM GTP, inhibitor 50 μM): 87%; reversal of cdiGMP-mediated repression of swimming, concentration dependence ([7]; PA14 overexpressing PA3702, IPTG, different concentrations): at a lower concentration
Nc1nc2c(ncn2[C@@H]2O[C@@H]3COP(=O)(O)O[C@H]4[C@@H](O)[C@H](n5cnc6c(=O)[nH]c(N)nc65)O[C@@H]4COP(=O)(O)O[C@H]3[C@H]2O)c(=O)[nH]1 [cdiGMP, cyclic-di-GMP] | no binding was observed |  | inhibited |  | still susceptible to inhibition | inhibited | no longer inhibited |  |  |  |  |  |  |  |  | average fraction bound of 32P-cdiGMP to Alg44 with cdiGMP competitor (Alg44; 384-well plate, 25 μM unlabeled cdiGMP): 0.007±0.005; Kd (Alg44; 384 well format, HTS-DRaCALA): 0.239 ± 0.007 µM; Kd (Alg44; fraction bound in individual reaction mixtures): 0.38 ± 0.02 µM
